Key:
[1] = molecular target: T1, MAP/microtubule affinity-regulating kinase 4 (Homo sapiens) (UniProt Q96L34); assay: Inhibition of MARK4 at 1 uM
T1 sequence (whole entry): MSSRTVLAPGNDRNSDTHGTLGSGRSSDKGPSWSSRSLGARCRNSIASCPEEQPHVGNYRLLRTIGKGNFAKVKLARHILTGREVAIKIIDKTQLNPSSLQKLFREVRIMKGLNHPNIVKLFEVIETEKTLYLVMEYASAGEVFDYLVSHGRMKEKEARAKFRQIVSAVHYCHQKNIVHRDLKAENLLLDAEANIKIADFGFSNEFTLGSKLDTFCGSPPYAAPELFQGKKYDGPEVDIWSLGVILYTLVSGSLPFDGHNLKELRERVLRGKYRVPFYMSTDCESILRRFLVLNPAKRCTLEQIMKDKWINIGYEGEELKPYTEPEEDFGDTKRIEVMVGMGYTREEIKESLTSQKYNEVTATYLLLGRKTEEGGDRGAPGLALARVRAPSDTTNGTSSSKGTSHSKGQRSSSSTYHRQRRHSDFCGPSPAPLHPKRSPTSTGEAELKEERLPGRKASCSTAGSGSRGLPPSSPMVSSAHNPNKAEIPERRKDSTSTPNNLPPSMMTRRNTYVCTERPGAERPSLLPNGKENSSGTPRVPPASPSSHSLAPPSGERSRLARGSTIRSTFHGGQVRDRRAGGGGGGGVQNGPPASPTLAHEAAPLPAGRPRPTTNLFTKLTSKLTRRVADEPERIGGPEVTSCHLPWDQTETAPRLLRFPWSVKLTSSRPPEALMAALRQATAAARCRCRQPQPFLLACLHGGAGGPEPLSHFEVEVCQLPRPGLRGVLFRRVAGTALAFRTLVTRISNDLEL
How it was run: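 Kinase-panel screen using KINOMEscan technology, with 250–400 kinases per panel. Each compound was tested at a single concentration, and inhibition of each kinase was recorded. Selectivity was summarised as S(90), the fraction of kinases inhibited by more than 90%.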

[2] = molecular target: T2, Mitogen-activated protein kinase 12 (Homo sapiens) (UniProt P53778); assay: Inhibition of p38-gamma at 1 uM
T2 sequence (whole entry): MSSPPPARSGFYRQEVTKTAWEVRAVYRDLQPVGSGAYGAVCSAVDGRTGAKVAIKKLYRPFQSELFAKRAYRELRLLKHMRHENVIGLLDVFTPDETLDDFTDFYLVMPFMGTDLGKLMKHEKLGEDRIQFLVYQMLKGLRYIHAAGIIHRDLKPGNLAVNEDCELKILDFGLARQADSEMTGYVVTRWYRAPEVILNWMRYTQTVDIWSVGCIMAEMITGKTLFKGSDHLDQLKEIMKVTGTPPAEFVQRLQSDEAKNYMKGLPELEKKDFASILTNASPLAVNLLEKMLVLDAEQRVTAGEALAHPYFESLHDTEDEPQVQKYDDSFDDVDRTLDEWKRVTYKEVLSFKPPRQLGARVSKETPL

[3] = molecular target: T3, Tyrosine-protein kinase Tec (Homo sapiens) (UniProt P42680); assay: Inhibition of TEC at 1 uM
T3 sequence (whole entry): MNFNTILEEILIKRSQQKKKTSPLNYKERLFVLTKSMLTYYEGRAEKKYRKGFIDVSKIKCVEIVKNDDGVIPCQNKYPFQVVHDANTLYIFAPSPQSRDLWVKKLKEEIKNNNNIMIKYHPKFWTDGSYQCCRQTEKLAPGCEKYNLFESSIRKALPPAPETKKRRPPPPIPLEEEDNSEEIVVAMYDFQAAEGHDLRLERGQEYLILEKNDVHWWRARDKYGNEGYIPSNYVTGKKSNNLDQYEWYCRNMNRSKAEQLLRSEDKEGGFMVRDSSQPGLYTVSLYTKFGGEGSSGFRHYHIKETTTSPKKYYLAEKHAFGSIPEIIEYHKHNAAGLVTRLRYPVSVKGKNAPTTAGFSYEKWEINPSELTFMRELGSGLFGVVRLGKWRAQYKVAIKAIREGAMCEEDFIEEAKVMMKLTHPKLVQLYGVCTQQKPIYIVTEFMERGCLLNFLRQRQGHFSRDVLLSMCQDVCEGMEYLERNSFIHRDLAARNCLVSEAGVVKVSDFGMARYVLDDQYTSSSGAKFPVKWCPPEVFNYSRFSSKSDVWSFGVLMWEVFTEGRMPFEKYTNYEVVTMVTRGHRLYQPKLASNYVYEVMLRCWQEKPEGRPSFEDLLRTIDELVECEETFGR

[4] = molecular target: T4, Serine/threonine-protein kinase LATS2 (Homo sapiens) (UniProt Q9NRM7); assay: Inhibition of LATS2 at 1 uM
T4 sequence (whole entry): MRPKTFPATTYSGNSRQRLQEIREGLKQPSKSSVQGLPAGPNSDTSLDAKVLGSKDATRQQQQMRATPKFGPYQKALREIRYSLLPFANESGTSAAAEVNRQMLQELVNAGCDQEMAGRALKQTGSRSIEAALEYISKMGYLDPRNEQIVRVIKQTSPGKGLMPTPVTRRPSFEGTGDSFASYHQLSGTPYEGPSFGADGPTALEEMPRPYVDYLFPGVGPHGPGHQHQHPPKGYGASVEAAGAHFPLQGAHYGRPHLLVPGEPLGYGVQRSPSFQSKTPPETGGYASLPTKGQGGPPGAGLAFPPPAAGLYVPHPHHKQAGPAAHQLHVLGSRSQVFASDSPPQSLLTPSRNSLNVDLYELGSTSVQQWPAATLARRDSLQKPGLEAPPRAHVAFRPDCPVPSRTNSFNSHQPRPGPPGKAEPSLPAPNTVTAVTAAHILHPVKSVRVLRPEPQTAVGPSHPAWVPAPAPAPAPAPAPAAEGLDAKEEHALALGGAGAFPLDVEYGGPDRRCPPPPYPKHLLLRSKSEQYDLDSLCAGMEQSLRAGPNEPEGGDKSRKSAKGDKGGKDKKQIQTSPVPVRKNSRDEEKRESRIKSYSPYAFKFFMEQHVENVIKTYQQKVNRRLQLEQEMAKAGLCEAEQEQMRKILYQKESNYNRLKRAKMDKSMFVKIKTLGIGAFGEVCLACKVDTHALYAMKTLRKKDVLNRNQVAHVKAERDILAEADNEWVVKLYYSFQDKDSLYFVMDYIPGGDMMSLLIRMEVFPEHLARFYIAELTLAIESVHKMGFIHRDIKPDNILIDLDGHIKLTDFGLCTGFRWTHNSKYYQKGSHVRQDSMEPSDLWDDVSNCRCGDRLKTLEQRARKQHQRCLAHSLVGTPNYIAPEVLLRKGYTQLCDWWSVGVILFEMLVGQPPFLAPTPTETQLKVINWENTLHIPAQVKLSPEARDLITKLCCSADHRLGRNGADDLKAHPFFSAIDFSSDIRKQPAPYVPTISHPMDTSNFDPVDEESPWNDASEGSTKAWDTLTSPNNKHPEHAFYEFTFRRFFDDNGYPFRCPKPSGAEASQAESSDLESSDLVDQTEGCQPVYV

Measured: inhibition

O=C(c1ccc(-c2cnc3c(c2)N(Cc2cc(Cl)ccc2C(F)(F)F)CCN3)cc1)N1CCCCC1
< 50%: [1] | [2]

CN1CCN(c2ccc(-c3cnc4c(c3)N(Cc3c(F)ccc(F)c3Cl)CCN4)cn2)CC1
< 50%: all assays above

COC1CCN(C(=O)c2ccc(-c3cnc4c(c3)N(Cc3cc(Cl)ccc3C(F)(F)F)CCN4)cc2)CC1
< 50%: [1] | [2]

O=C(O)c1ccc(-c2cnc3c(c2)N(Cc2cc(Cl)ccc2C(F)(F)F)CCN3)cc1
< 50%: [1] | [2]

FC(F)(F)c1ccc(Cl)cc1CN1CCNc2ncc(-c3ccnc(N4CCNCC4)c3)cc21
< 50%: all assays above

CN1CCN(c2ccc(-c3cnc4c(c3)N(Cc3cc(Cl)ccc3Cl)CCN4)cn2)CC1
< 50%: all assays above

O=C(c1ccc(-c2cnc3c(c2)N(Cc2cc(Cl)ccc2C(F)(F)F)CCN3)cc1)N1CCC(N2CCCC2)CC1
< 50%: [1] | [2]

CN1CCN(c2ccc(-c3cnc4c(c3)N(Cc3cc(Cl)ccc3C(F)(F)F)CCN4)cn2)CC1
< 50%: all assays above

CC(=O)N1CCN(c2cc(-c3cnc4c(c3)N(Cc3cc(Cl)ccc3C(F)(F)F)CCN4)ccn2)CC1
< 50%: all assays above

CN1CCN(c2ccc(-c3cnc4c(c3)N(Cc3cc(F)ccc3F)CCN4)cn2)CC1
< 50%: all assays above
